{"source": "paper PMC7027977", "about": "(Clinical Pharmacology and Therapeutics, 2019)", "key": {"patients with CD": {"system": "patients with CD", "conditions": "cited from earlier work"}, "[1]": {"system": "subjects with moderate‐to‐severe active Crohn's disease", "assay": "Regression", "assay_type": "in vivo, human", "conditions": "Cave as exposure metric; week 12/16", "how_it_was_run": "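SES-CD came from centrally read ileocolonoscopy at screening and at a randomly assigned week 12 or 16, with the two weeks pooled. End points were endoscopic response 25% and 50% and endoscopic remission, with nonresponder imputation. Regression Emax models related them to individual steady-state Cave over the dosing interval. The study used placebo and 3–24 mg b.i.d. or 24 mg q.d. IR oral dosing.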"}, "[2]": {"conditions": "cited from earlier work"}, "[3]": {"assay_type": "in vivo, human", "conditions": "for Cmax: human, plasma, oral", "how_it_was_run": "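Patients with Crohn's disease took oral IR tablets at 3, 6, 12 or 24 mg b.i.d. or 24 mg q.d. for a 16-week induction. Sparse plasma samples were taken at weeks 2, 4, 8, 12 and 16, with time from last dose recorded, and assayed by validated LC-MS. Steady-state Cmax and Cmin came from empirical Bayesian individual estimates. Cave = Dose/(CL/F × dosing interval). Values are median (5th–95th percentiles).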"}, "[4]": {"assay": "Population pharmacokinetic analysis of upadacitinib IR formulation", "assay_type": "in vivo, human", "how_it_was_run": "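A population PK model previously built for healthy subjects and RA patients was the starting model. It was fitted to sparse CELEST plasma concentrations: weeks 2–16, validated LC-MS, sampling time relative to last dose recorded. Covariate effects were judged by differences in Cave between covariate groups. Dose was tested as a covariate on model parameters to assess dose proportionality.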"}, "[5]": {"assay_type": "in vivo, human", "conditions": "healthy subjects, ER formulation study", "how_it_was_run": "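ER absorption parameters were estimated from phase I data in healthy volunteers given the extended-release formulation. They were then incorporated into the exposure–response models to simulate ER q.d. regimens.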"}, "[6]": {"conditions": "3 mg b.i.d. IR, steady-state, CD patients, CELEST"}, "[7]": {"conditions": "6 mg b.i.d. IR, steady-state, CD patients, CELEST"}, "[8]": {"conditions": "12 mg b.i.d. IR, steady-state, CD patients, CELEST"}, "[9]": {"conditions": "24 mg b.i.d. IR, steady-state, CD patients, CELEST"}, "[10]": {"conditions": "24 mg q.d. IR, steady-state, CD patients, CELEST"}}, "note": "“And” between values parts separate entries of the source, which are not always exact repeats. Identical values can stand only once. Like-named read-outs stand apart in the source and are kept apart here."}
{"smiles": "O=C(Nc1nc2cccc(-c3ccc(CN4CCS(=O)(=O)CC4)cc3)n2n1)C1CC1", "note": "[Filgotinib]", "values": [{"measurement": "efficacy in CD", "setting": "patients with CD", "result": "has shown efficacy"}]}
{"smiles": "CC[C@@H]1CN(C(=O)NCC(F)(F)F)C[C@@H]1c1cnc2cnc3[nH]ccc3n12", "note": "[Upadacitinib]", "values": [{"measurement": "EC50 for endoscopic remission", "setting": "[1]", "result": 0.027, "unit": "µg/mL"}, {"measurement": "EC50 for endoscopic response 50%", "setting": "[1]", "result": 0.026, "unit": "µg/mL"}, {"measurement": "dose proportionality of plasma exposures", "setting": "[2]; 3–48 mg IR or 7.5–45 mg ER, ref 21,23 (data on file at AbbVie)", "result": "dose‐proportional"}, {"measurement": "functional half‐life", "setting": "[2]; IR formulation", "result": "3 to 4", "unit": "h"}, {"measurement": "increase in bioavailability from the ER formulation after a high‐fat meal", "setting": "[2]", "result": "~ 20%"}, {"measurement": "relative bioavailability of ER formulation", "setting": "[2]; more extensive dataset in subjects with RA", "result": 76, "unit": "%"}, {"measurement": "time to reach maximum plasma concentration", "setting": "[2]; oral, IR formulation", "result": "1 to 2", "unit": "h"}, {"measurement": "exposure of ER 15 mg and 30 mg q.d. vs IR 6 mg b.i.d. and 12 mg b.i.d.", "setting": "[2]; phase I study, healthy subjects", "result": "equivalent Cave and similar Cmax and Cmin"}, {"measurement": "Cave, median (5th to 95th percentiles)", "setting": "[3]; [6]", "result": "6.9 (4.6–14.1) ng/mL"}, {"measurement": "Cmin, median (5th to 95th percentiles)", "setting": "[3]; [6]", "result": "1.2 (0.4–6.6) ng/mL"}, {"measurement": "Cave, median (5th to 95th percentiles)", "setting": "[3]; [7]", "result": "14.9 (7.6–25.2) ng/mL"}, {"measurement": "Cmin, median (5th to 95th percentiles)", "setting": "[3]; [7]", "result": "2.6 (0.2–7.5) ng/mL"}, {"measurement": "Cave, median (5th to 95th percentiles)", "setting": "[3]; [8]", "result": "26.7 (8.5–49.6) ng/mL"}, {"measurement": "Cmax, median (5th to 95th percentiles)", "setting": "[3]; [8]", "result": "80.7 (25.3–124) ng/mL"}, {"measurement": "Cmin, median (5th to 95th percentiles)", "setting": "[3]; [8]", "result": "4.9 (0.2–25.2) ng/mL"}, {"measurement": "Cave, median (5th to 95th percentiles)", "setting": "[3]; [9]", "result": "55.1 (29.8–91.8) ng/mL"}, {"measurement": "Cmin, median (5th to 95th percentiles)", "setting": "[3]; [9]", "result": "7.8 (1.8–20.7) ng/mL"}, {"measurement": "Cave, median (5th to 95th percentiles)", "setting": "[3]; [10]", "result": "25.1 (13.6–92.0) ng/mL"}, {"measurement": "Cmin, median (5th to 95th percentiles)", "setting": "[3]; [10]", "result": "1.7 (0.3–34.2) ng/mL"}, {"measurement": "Cmax", "setting": "[3]; 3 mg", "result": 21.8, "unit": "ng/mL"}, {"measurement": "Cmax", "setting": "[3]; 6 mg", "result": 40.2, "unit": "ng/mL"}, {"measurement": "Cmax", "setting": "[3]; 24 mg", "result": 161, "unit": "ng/mL"}, {"measurement": "dose proportionality of exposure", "setting": "[4]; 3–24 mg b.i.d.", "result": "approximately dose‐proportional"}, {"measurement": "higher Cave with renal impairment", "setting": "[4]; creatinine clearance 50 mL/minute vs 110 mL/minute", "result": 28, "unit": "%"}, {"measurement": "CL/F in subjects with CD relative to healthy subjects", "setting": "[4]; population PK", "result": "comparable"}, {"measurement": "lower clearance in subjects with RA compared with non‐RA subjects", "setting": "[4]; population PK", "result": "22% and ~ 20%"}, {"measurement": "higher Cave in women compared with men", "setting": "[4]; population PK covariate", "result": 18, "unit": "%"}, {"measurement": "lower CL/F in women compared with men", "setting": "[4]; population PK covariate", "result": 15, "unit": "%"}, {"measurement": "lower Vc/F in women compared with men", "setting": "[4]; population PK covariate", "result": 25, "unit": "%"}, {"measurement": "difference in Cave among different covariate groups", "setting": "[4]; renal impairment, sex, bodyweight covariates", "result": "< 30", "unit": "%"}, {"measurement": "lower Cave in subjects with CD than in subjects with RA", "setting": "[4]; same dose", "result": "~ 20%"}, {"measurement": "Intersubject variability in CL/F", "setting": "[4]; subjects with CD", "result": 41, "unit": "%"}, {"measurement": "Intersubject variability in Vc/F", "setting": "[4]; subjects with CD", "result": 29, "unit": "%"}, {"measurement": "bioavailability of ER formulation relative to IR formulation", "setting": "[5]", "result": 74, "unit": "%"}]}
{"smiles": "C[C@@H]1CCN(C(=O)CC#N)C[C@@H]1N(C)c1ncnc2[nH]ccc12", "note": "[tofacitinib]", "values": [{"measurement": "efficacy in patients with CD", "setting": "patients with CD; two phase II studies", "result": "did not demonstrate efficacy"}]}
